Shown are actives, neighbours in structure and some others; about 2.8% of the full set was active somewhere.
TNAP inh noacc = human TNAP enzyme inhibitors, primary screen, biochemical, luminescent, no phosphate acceptor, uHTS. AID 1012, 2008. inhibition, % at 20 µM. 200,000 tested, 0.26% active. purified TNAP, CDP-star luminescence, 30 min;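 active means tissue-nonspecific alkaline phosphatase inhibition above about 50% at 20 µM in the single-dose screen, limit read from the data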
Target sequence (P05186 whole entry, looked up): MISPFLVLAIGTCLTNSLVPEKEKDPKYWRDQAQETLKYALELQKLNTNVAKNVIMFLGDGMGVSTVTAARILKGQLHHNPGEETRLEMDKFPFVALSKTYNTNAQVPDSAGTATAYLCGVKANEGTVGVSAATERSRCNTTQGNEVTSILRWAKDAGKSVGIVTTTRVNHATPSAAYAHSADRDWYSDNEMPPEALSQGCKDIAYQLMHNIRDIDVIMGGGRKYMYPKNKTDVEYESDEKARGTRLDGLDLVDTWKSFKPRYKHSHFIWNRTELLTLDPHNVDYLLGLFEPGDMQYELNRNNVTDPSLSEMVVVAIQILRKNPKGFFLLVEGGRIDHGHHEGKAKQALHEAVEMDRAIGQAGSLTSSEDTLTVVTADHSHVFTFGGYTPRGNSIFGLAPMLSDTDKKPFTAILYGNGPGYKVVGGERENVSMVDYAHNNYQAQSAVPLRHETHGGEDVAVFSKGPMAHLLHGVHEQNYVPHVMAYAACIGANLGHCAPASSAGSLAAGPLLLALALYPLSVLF
TNAP inh hiacc = human TNAP enzyme inhibitors, primary screen, biochemical, luminescent, high phosphate acceptor level, uHTS | Alkaline phosphatase, tissue-nonspecific isozyme (Homo sapiens), P05186 | purified TNAP, CDP-star luminescence, 1 M DEA | inhibition, % at 20 µM | 200,000 tested, 0.03% active;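 active means over 50% inhibition of tissue-nonspecific alkaline phosphatase at 20 µM in the single-dose screen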
Yeast life ext = compounds extending yeast replicative lifespan, primary screen, S. cerevisiae, OD615 | 130,000 tested, 0.68% active | inhibition of the nicotinamide effect, % at 10 µM | S. cerevisiae growth with nicotinamide; deaD strain in restrictive glucose medium;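 active means inhibition above a set limit, placed 3 SD over the median of all compounds, cut at about 26% in these data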
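Test system – modified budding yeast, DeaD strain · Compound – single dose 10 µM compound, 0.25% DMSO · Times – culture preincubation 4 h, compound exposure 48 h, both 30 °C · Detection – optical density (absorbance) at 615 nm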
BB579 growth dn = growth inhibitors of yeast BB579 in restrictive medium, primary screen, yeast lifespan-shortening project, S. cerevisiae. OD615, 48 h. inhibition, % at 10 µM. 140,000 tested, 0.51% active;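 active means inhibition above a set limit, 3 SD over the mean compound inhibition, cut at about 44% in these data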
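Assay system: S. cerevisiae DeaD strain BB579 yeast. Medium: CSMM-D restrictive synthetic medium containing dextrose (glucose). Times: 4 h cell preincubation, 48 h compound exposure, 30 °C humidified. Signal: OD615 turbidity measurement. Benchmarks: positive control amphotericin B 10 µg/mL.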
RAM network inh = inhibitors of the yeast RAM network, primary screen, dse1pr::URA3 reporter, 5-FOA selection | S. cerevisiae dse1pr::URA3 reporter, 5-FOA growth OD615, 2 d; analog-sensitive cbk1-as2 kinase mutant strain | inhibition, % at 50 µM | 190,000 tested, 1.8% active | AID 868, 2007;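 active means inhibition above a set limit, 3 SD over mean compound inhibition, cut at about 8.4% in these data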;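 further: inhibition rescues growth on 5-FOA so higher OD means more RAM inhibition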
TNAP act hi DEA = TNAP activators at high phosphate acceptor level, primary screen, biochemical, luminescence, uHTS; Alkaline phosphatase, tissue-nonspecific isozyme (Homo sapiens), P05186; purified TNAP, CDP-star luminescence, 1 M DEA, 30 min; stronger effect = higher value; 0 = EDTA background, 1 = DMSO-only activity; activation factor at 20 µM; 200,000 tested, under 10 active; AID 1136, 2008;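 active means activation factor at least 2 at 20 µM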
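Control set: EDTA negative control, DMSO positive control / Assay system: human TNAP / Quantity: TNAP 1/800 final / Evaluation: TNAP activation factor scaled between EDTA and DMSO control wells / Measured by: luminescent substrate turnover signal / Compound dosing: one dose, 20 µM / Times: 30 min enzyme reaction at room temperature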
Of the large screens only hits and unclear results are named; the others gave an inactive call.

O=C(O)c1ccc2nc(-c3ccccc3)sc2c1	BB579 growth dn 47
Cn1c(SCc2nc(-c3ccc(Cl)cc3)no2)nnc1-c1ccccc1	none
CN1CCN(CC(=O)N2CCn3c4c(c5cc(C6CCCCC6)ccc53)CCCC42)CC1 (stereo unspecified)	BB579 growth dn 100
CCNC(=O)C1CC(=O)N(CC)C(=Nc2cc(Cl)c(O)c(Cl)c2)S1 (stereo unspecified)	none
Cc1ccc(NC(=O)C(C)OC(=O)c2ccc(NS(=O)(=O)c3ccc(F)c(F)c3)cc2)cc1 (stereo unspecified)	none
Cc1nn(C(=O)c2cccc([N+](=O)[O-])c2)c(C)c1Sc1ccccc1	none
CC(C1CC1)N(Cc1ccccc1)C(=O)NC(=O)c1ccccc1 (stereo unspecified)	none (no result: Yeast life ext, BB579 growth dn)
COC(=O)c1ccc(-n2nnnc2SCc2ccccc2OC)cc1	RAM network inh 9.6
CCC(C)N1C(=O)S/C(=C/c2ccc(N3CCOCC3)cc2C)C1=O (stereo unspecified)	none
O=C1CC(c2ccccc2)CN1C(=O)c1cncc(Br)c1 (stereo unspecified)	none (no result: Yeast life ext, BB579 growth dn)
COc1ccc(C(=O)C2CCCN(C(=O)c3n[nH]c4c3CCCC4)C2)cc1OC (stereo unspecified)	TNAP inh noacc 60 (no result: Yeast life ext, BB579 growth dn)
Cn1cc(/C=C(\C#N)C(=O)Nc2ncc(Cc3cccc(Cl)c3)s2)c2ccccc21	none
CC1CCCN(C(=S)Nc2ccc3nc4n(c(=O)c3c2)CCCCC4)C1 (stereo unspecified)	none
CC1CCCN(C(=O)CSc2nc3ncccc3[nH]2)C1 (stereo unspecified)	TNAP inh noacc 53 (no result: Yeast life ext, BB579 growth dn)
c1ccc(-n2nnnc2SCc2cccc(CSc3nnnn3-c3ccccc3)n2)cc1	RAM network inh 8.9 (no result: Yeast life ext)
OC(CN1CCN(c2ccccn2)CC1)Cn1c2ccc(Cl)cc2c2cc(Cl)ccc21 (stereo unspecified)	BB579 growth dn 99
O=C(/C=C\c1ccc(-c2ccccc2)o1)c1ccccc1	RAM network inh 9.6
CN(Cc1ccccc1)C(=O)CCC(=O)N(C)Cc1ccccc1	none
O=C(CSc1nc2cc(Cl)ccc2s1)NCc1ccc2c(c1)OCO2	RAM network inh 10
CCCn1c(C)cc(C(=O)COc2ncnc3sccc23)c1C	Yeast life ext 49
O=C(OCn1ncc(Cl)c(Cl)c1=O)c1ccccc1Cl	BB579 growth dn 66.4
COc1cc(NC(=O)c2cccc3c2C(=O)N(Cc2cccnc2)C3)cc(OC)c1OC	none
Cc1noc(NS(=O)(=O)c2ccc(N/C=C\C(=O)c3ccc(F)cc3)cc2)c1C	RAM network inh 8.6 (no result: Yeast life ext, BB579 growth dn)
O=[N+]([O-])c1ccc(N/N=C/c2cccc(O)c2O)c(S(=O)(=O)N2CCOCC2)c1	TNAP inh noacc 79 (no result: Yeast life ext, BB579 growth dn)
CNC(=S)N(Cc1ccc(OC)cc1)Cc1cc2cc(C)ccc2[nH]c1=O	RAM network inh 8.5 (no result: Yeast life ext, BB579 growth dn)
COc1ccc2c(c1)C1CC(C)(NC(=O)C1S(=O)(=O)c1ccc(F)cc1)O2 (stereo unspecified)	none
O=C(Nc1ccccc1C(F)(F)F)c1cc(S(=O)(=O)N2CCC3(CC2)OCCO3)ccc1F	none
O=C(NCCCc1nc2ccccc2[nH]1)c1ccc(F)cc1	none (no result: Yeast life ext, BB579 growth dn)
CCC1CCCCN1C(=O)c1ccc(OC2CCN(C(=O)C3CC3)CC2)cc1 (stereo unspecified)	none (no result: Yeast life ext, BB579 growth dn)
O=C(Nc1cnn(Cc2ccc(F)cc2)c1)c1cc2nc(-c3ccco3)cc(C(F)(F)F)n2n1	RAM network inh 9.5
O=C(Nc1ccc(Cn2cccn2)cc1)c1ccc(COc2cccc(Br)c2)cc1	RAM network inh 9.9
COC(=O)c1cc2occc2n1Cc1nc(-c2cccc(Cl)c2)oc1C	RAM network inh 11.3
CNC(=S)N(CCc1ccc(S(N)(=O)=O)cc1)C1CC(=O)N(c2ccccc2F)C1=O (stereo unspecified)	RAM network inh 9.4 (no result: Yeast life ext, BB579 growth dn)
C=CCOc1c(Cl)cc(C2NC(=O)NC(C)=C2C(=O)OC)cc1Cl (stereo unspecified)	none
CN1CCN(CCc2cn3ncc(C#N)c3nc2-c2ccc(F)cc2)CC1	RAM network inh 11 (no result: Yeast life ext, BB579 growth dn)
Cc1ccc(-c2nnn(CC(=O)Nc3ccccc3N3CCOCC3)n2)cc1	none
Fc1cccc(NC(=S)NCCN2CCOCC2)c1	none
Cc1ccc(-c2noc(CSc3nnc(Cc4ccccc4)n3-c3ccc(Cl)cc3)n2)cc1	RAM network inh 8.5
COc1ccccc1-c1cc(SC)c(C#N)c(=O)o1	Yeast life ext 26.5, RAM network inh 9.3
CC(=O)Nc1ncnc2c1c(-c1ccc(Cl)cc1)nn2C(C)(C)C	RAM network inh 8.9 (no result: Yeast life ext, BB579 growth dn)
CCO[C@H]1OC(C(=O)Nc2ccccc2)=C[C@@H](c2coc3ccccc3c2=O)[C@@H]1CCCO	none (no result: Yeast life ext, BB579 growth dn)
COC(=O)c1cnn(-c2nc(OC)cc(OC)n2)c1C	none
C#CC(C)(CC)NC(=O)Cn1nnc(-c2cccc(C(F)(F)F)c2)n1 (stereo unspecified)	none (no result: Yeast life ext, BB579 growth dn)
Cc1cccc(OCc2nc(C#N)c(NCc3ccc4c(c3)OCO4)o2)c1	RAM network inh 11
CCC1CCCCN1C(=O)CSc1nc(N)cc(N)n1 (stereo unspecified)	none (no result: Yeast life ext, BB579 growth dn)
CC(C)Sc1oc(-c2ccco2)nc1S(=O)(=O)c1ccc(F)cc1	none
Cc1ccccc1NC(=S)N(CCN1CCOCC1)Cc1ccccc1F	none (no result: Yeast life ext, BB579 growth dn)
Cc1cc(C(=O)N(C)CC(=O)Nc2ccccc2C(F)(F)F)c(C)o1	none
S=C1SCN(Cc2cccnc2)CN1Cc1ccccc1	none (no result: Yeast life ext, BB579 growth dn)
COC(=O)/C=c1/s/c(=C(\C#N)C(=O)NCc2ccco2)n(-c2ccc(C)cc2)c1=O	RAM network inh 8.5
COc1ccc(NC(=O)c2ccccc2-c2ccccc2)c(C)c1	none (no result: Yeast life ext, BB579 growth dn)
CC(=O)N1c2c(ccc3ccccc23)C(C)CC12CCCCC2 (stereo unspecified)	none
Cc1ccc(C)c(NC(=O)c2ccccn2)c1	none
COc1ccc(CC(=O)n2nc(-c3ccccc3)nc2NCc2ccco2)cc1	RAM network inh 10
COC(=O)CSc1ccc(S(=O)(=O)N2CCOCC2)cc1[N+](=O)[O-]	none
CCN(CC)c1ccc(/C=C2\CCC(/C=C(\C#N)C(=O)Nc3ccccc3F)=C2N2CCOCC2)cc1	TNAP inh noacc 53
Cc1ccc(O)c(-c2cc(-c3cccc(F)c3)n[nH]2)c1	BB579 growth dn 99
COc1ccc(C(C)=O)cc1COC(=O)c1ccc2c(c1)OCO2	none
COc1ccc(CN2CCN(S(=O)(=O)c3ccc(NC(C)=O)cc3)CC2)c(OC)c1OC	none (no result: Yeast life ext, BB579 growth dn)
C[C@@H](C(=O)NCc1ccccc1)[C@H]1C[C@]1(C)[C@H](NC(=O)OCc1ccccc1)c1ccccc1	RAM network inh 9.5
NS(=O)(=O)c1ccc(Oc2ccc(S(N)(=O)=O)cc2)cc1	none (no result: Yeast life ext, BB579 growth dn)
